According to publication PMC9122571 (RSC Advances, 2020):

Columns and labels:
A549 cells [1] = assay: In vitro cytotoxicity, MTT assay; type: cell-based, human; conditions: 48 h
In short: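 A549 cells (DMEM, 10% FBS, penicillin/streptomycin, 37 °C, 5% CO2) seeded at 5 × 10³ per well and left overnight. Exposed 48 h to test compound at 6.25–200 μM. MTT (0.5 mg mL−1 in DMEM) added for 4 h; formazan dissolved in DMSO; A490 read. Viability taken as % of (ODtest − ODblank)/(ODcontrol − ODblank); means ± SD.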

[2] = DPPH radical scavenging assay
In short: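 Test compound dissolved in DMSO and diluted in ethanol; a series of concentrations mixed with 2 mL DPPH solution (3.94 mg per 100 mL anhydrous ethanol). Kept 30 min at room temperature in the dark, then A519 read. Scavenging calculated as % of (Acontrol − Asample)/Acontrol. Vitamin C served as reference.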

A549 cells [3] = assay: Cell viability after H2O2 induced oxidative stress; type: cell-based, human; conditions: A549, 24 h pretreatment at 3.125–100 μM, then 800 μM H2O2 for 4 h
In short: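 A549 cells in DMEM with 10% FBS and penicillin/streptomycin at 37 °C, 5% CO2, pretreated with test compound for 24 h, then given 800 μM H2O2 for 4 h. Untreated and H2O2-only groups run alongside. Viability by MTT (0.5 mg mL−1, 4 h, DMSO solubilisation, A490) as % of (ODtest − ODblank)/(ODcontrol − ODblank). n = 4; ANOVA with LSD post hoc test.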

SMILES: CC(=O)Oc1ccc(/C=C\C(=O)Nc2ccc(S(=O)(=O)Nc3ncccn3)cc2)cc1OC(C)=O [ACASDZ, (Z)-4-(3-Oxo-3-(4-(N-pyrimidin-2ylsulfamoyl)phenylamino)prop-1-enyl)-1,2-phenylene diacetate]
- viability of A549 cells (A549 cells [1]; concentration ≤200 μM): not significantly decreased

SMILES: COc1cnc(NS(=O)(=O)c2ccc(NC(=O)/C=C\c3ccc(OC(C)=O)c(OC(C)=O)c3)cc2)nc1 [ACASMD, (Z)-4-(3-(4-(N-(5-Methoxypyrimidin-2yl)sulfamoyl)phenylamino)-3-oxoprop-1-enyl)-1,2-phenylene diacetate]
- viability of A549 cells (A549 cells [1]; concentration ≤200 μM): not significantly decreased

SMILES: CC(=O)Oc1ccc(/C=C\C(=O)Nc2ccc(S(N)(=O)=O)cc2)cc1OC(C)=O [ACASN, (Z)-4-(3-Oxo-3-(4-sulfamoylphenylamino)prop-1-enyl)-1,2-phenylene diacetate]
- viability of A549 cells (A549 cells [1]; concentration ≤200 μM): not significantly decreased

SMILES: O=C(/C=C\c1ccc(O)c(O)c1)Nc1ccc(S(=O)(=O)Nc2ncccn2)cc1 [CASDZ, (Z)-3-(3,4-Dihydroxyphenyl)-N-(4-(N-pyrimidin-2-ylsulfamoyl)phenyl)acrylamide]
- free radical scavenging effect compared with vitamin C [2]: higher
- growth of A549 cells (A549 cells [1]; concentration of 200 μM): significantly inhibits
- viability of A549 cells (A549 cells [1]; concentration ≤200 μM): not significantly decreased

SMILES: COc1cnc(NS(=O)(=O)c2ccc(NC(=O)/C=C\c3ccc(O)c(O)c3)cc2)nc1 [CASMD, (Z)-3-(3,4-Dihydroxyphenyl)-N-(4-(N-(5-methoxypyrimidin-2-yl)sulfamoyl)phenyl)acrylamide]
- free radical scavenging effect compared with vitamin C [2]: higher
- viability of A549 cells (A549 cells [1]; concentration ≤100 μM): not significantly decreased
- viability of A549 cells (A549 cells [1]; concentration ≤200 μM): not significantly decreased

SMILES: NS(=O)(=O)c1ccc(NC(=O)/C=C\c2ccc(O)c(O)c2)cc1 [CASN, (Z)-3-(3,4-Dihydroxyphenyl)-N-(4-sulfamoylphenyl)acrylamide]
- free radical scavenging effect compared with vitamin C [2]: higher
- viability of A549 cells (A549 cells [1]; concentration ≤200 μM): not significantly decreased

SMILES: O=C(O)/C=C/c1ccc(O)c(O)c1 [Caffeic acid]
- prevention of 800 μM H2O2 induced decrease in cell viability (A549 cells [3]): could not prevent

SMILES: O=C1O[C@H]([C@@H](O)CO)C(O)=C1O [Vitamin C]
- prevention of 800 μM H2O2 induced decrease in cell viability (A549 cells [3]): could not prevent
